From ChEMBL document CHEMBL3297672, “Ingol-type diterpenes from Euphorbia antiquorum with mouse 11β-hydroxysteroid dehydrogenase type 1 inhibition activity” (J Nat Prod, 2014)
Calls of active or inactive are those of the source. The calls are words filed in the database; no cut-off is given here.

How the values were obtained:
[1] = target: T1, Tyrosine-protein phosphatase non-receptor type 1 (Homo sapiens, UniProt P18031); assay: Inhibition of PTP1B (unknown origin)
T1 sequence (P18031 whole entry): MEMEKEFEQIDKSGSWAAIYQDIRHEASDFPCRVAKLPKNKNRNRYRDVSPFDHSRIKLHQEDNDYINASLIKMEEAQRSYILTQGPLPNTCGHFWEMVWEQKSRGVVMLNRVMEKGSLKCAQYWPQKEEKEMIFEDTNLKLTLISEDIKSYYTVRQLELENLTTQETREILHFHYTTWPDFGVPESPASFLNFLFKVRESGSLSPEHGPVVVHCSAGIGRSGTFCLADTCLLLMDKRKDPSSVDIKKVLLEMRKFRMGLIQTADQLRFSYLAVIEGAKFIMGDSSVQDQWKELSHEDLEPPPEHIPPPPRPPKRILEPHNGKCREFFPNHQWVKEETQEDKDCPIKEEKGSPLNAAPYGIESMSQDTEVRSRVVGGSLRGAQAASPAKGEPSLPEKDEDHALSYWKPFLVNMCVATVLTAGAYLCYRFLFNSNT

HL-60 = assay: Cytotoxicity against human HL60 cells; type: functional, cell-based
Outline: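 Cytotoxicity against HL-60 cells was read out by the MTT method, following a previously reported protocol.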

A549 = assay: Cytotoxicity against human A549 cells; type: functional, cell-based
[2] = target: 11-beta-hydroxysteroid dehydrogenase 1 (Homo sapiens) (UniProt P28845); assay: Inhibition of human 11beta-HSD1 expressed in HEK293 cells assessed as inhibition of [3H]cortisone to [3H]cortisol conversion by SPA; type: cell-based
Outline: (§1)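 Scintillation proximity assay against human or mouse 11β-HSD1 enzyme activity, using microsomes containing the enzyme. Glycyrrhetinic acid was the positive control.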

[3] = target: 11-beta-hydroxysteroid dehydrogenase 1 (Mus musculus, UniProt P50172); assay: Inhibition of mouse 11beta-HSD1 expressed in HEK293 cells assessed as inhibition of [3H]cortisone to [3H]cortisol conversion by SPA; type: cell-based; outline: as §1
Chain of 11-beta-hydroxysteroid dehydrogenase 1 (P50172 whole entry): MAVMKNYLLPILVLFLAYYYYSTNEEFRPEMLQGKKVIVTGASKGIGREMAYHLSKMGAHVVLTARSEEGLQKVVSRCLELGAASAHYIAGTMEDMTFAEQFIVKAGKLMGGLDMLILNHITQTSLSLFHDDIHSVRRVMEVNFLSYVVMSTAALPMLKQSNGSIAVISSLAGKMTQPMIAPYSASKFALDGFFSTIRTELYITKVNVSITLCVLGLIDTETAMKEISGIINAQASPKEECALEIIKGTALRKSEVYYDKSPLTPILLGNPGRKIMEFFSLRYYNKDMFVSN

Chain of 11-beta-hydroxysteroid dehydrogenase 1 (Homo sapiens) (P28845 whole entry, looked up): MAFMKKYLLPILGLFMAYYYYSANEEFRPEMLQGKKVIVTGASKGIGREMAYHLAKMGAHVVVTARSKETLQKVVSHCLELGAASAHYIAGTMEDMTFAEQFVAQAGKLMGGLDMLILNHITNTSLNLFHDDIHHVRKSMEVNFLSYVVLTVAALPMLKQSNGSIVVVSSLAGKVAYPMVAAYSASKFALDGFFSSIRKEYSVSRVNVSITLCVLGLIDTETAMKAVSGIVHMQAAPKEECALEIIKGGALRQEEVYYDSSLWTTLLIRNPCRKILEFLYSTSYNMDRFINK

For `CC(=O)O[C@@H]1[C@@H]2[C@H]([C@@H](OC(=O)c3cccnc3)[C@H](OC(=O)c3ccccc3)/C(C)=C/[C@@]34O[C@@]3(C[C@H](C)[C@@H]4OC(C)=O)C(=O)[C@@H]1C)C2(C)C`, which IC50 [1] is on record?
The IC50 was over 10 µM.

What about the IC50 (HL-60) of the same compound?
Its IC50 is over 10 µM.

What about the IC50 (A549) of the same compound?
Its IC50 is over 10 µM.

What about the inhibition [2] of the same compound?
Its inhibition is “inactive”.

And the IC50 [3]?
The IC50 was 0.41 µM.

With `C/C=C(/C)C(=O)O[C@@H]1/C(C)=C/[C@@]23O[C@@]2(C[C@H](C)[C@@H]3OC(C)=O)C(=O)[C@H](C)[C@H](OC(C)=O)[C@@H]2[C@H]([C@H]1OC)C2(C)C` as the compound, how does the IC50 [1] read?
The IC50 was over 10 µM.

What about the IC50 (HL-60) of the same compound?
The IC50 was over 10 µM.

And the IC50 (A549)?
Its IC50 is over 10 µM.

And the inhibition [2]?
The inhibition was “inactive”.

How did the IC50 [1] turn out when `CO[C@@H]1[C@H]2[C@@H]([C@@H](OC(C)=O)[C@@H](C)C(=O)[C@@]34C[C@H](C)[C@H](OC(C)=O)[C@]3(/C=C(\CO)[C@H]1OC(=O)c1ccccc1)O4)C2(C)C` was run?
The IC50 was over 10 µM.

What about the IC50 (HL-60) of the same compound?
The IC50 was over 10 µM.

And the IC50 (A549)?
Its IC50 is over 10 µM.

Which results are given for `C/C=C(/C)C(=O)O[C@@H]1/C(C)=C/[C@@]23O[C@@]2(C[C@H](C)[C@@H]3O)C(=O)[C@H](C)[C@H](O)[C@@H]2[C@H]([C@H]1OC)C2(C)C`?
IC50 [1]: > 10 µM; IC50 (HL-60): > 10 µM; IC50 (A549): > 10 µM

Which IC50 [1] does the source give for `CO[C@@H]1[C@H]2[C@@H]([C@@H](OC(C)=O)[C@@H](C)C(=O)[C@@]34C[C@H](C)[C@H](OC(C)=O)[C@]3(/C=C(\C)[C@H]1OC(=O)[C@]1(C)O[C@@H]1C)O4)C2(C)C` here?
Its IC50 is over 10 µM.

And the IC50 (HL-60)?
The IC50 was over 10 µM.

And the IC50 (A549)?
Its IC50 is over 10 µM.

And the inhibition [2]?
Its inhibition is “inactive”.

`CC(=O)O[C@H]1[C@@H](C)C[C@@]23O[C@@]12/C=C(\C)[C@@H](O)[C@H](OC(=O)c1ccccc1)[C@H]1[C@@H]([C@@H](O)[C@@H](C)C3=O)C1(C)C` was tested. Which IC50 [1] did it give?
Its IC50 is over 10 µM.

What about the IC50 (HL-60) of the same compound?
Its IC50 is over 10 µM.

What about the IC50 (A549) of the same compound?
Its IC50 is over 10 µM.

What about the inhibition [2] of the same compound?
The inhibition was “inactive”.

`CCC(C)C(=O)O[C@@H]1[C@H]2[C@@H]([C@@H](OC(C)=O)[C@@H](C)C(=O)[C@@]34C[C@@H](C)[C@@H](OC(C)=O)[C@]3(/C=C(\C)[C@H]1O)O4)C2(C)C` (some centres not stated) was tested. Which IC50 [1] did it give?
The IC50 was over 10 µM.

And the IC50 (HL-60)?
The IC50 was over 10 µM.

And the IC50 (A549)?
Its IC50 is over 10 µM.

What about the inhibition [2] of the same compound?
The inhibition was “inactive”.

Which IC50 [1] does the source give for `CO[C@@H]1[C@H]2[C@@H]([C@@H](OC(C)=O)[C@@H](C)C(=O)[C@@]34C[C@H](C)[C@H](O)[C@]3(/C=C(\C)[C@H]1OC(=O)c1ccccc1)O4)C2(C)C` here?
The IC50 was over 10 µM.

What about the IC50 (HL-60) of the same compound?
Its IC50 is over 10 µM.

What about the IC50 (A549) of the same compound?
Its IC50 is over 10 µM.

And the inhibition [2]?
Its inhibition is “inactive”.

How did the IC50 [1] turn out when `C/C=C(/C)C(=O)O[C@@H]1/C(C)=C/[C@@]23O[C@@]2(C[C@H](C)[C@@H]3O)C(=O)[C@H](C)[C@H](OC(C)=O)[C@@H]2[C@H]([C@H]1OC)C2(C)C` was run?
The IC50 was over 10 µM.

And the IC50 (HL-60)?
The IC50 was over 10 µM.

What about the IC50 (A549) of the same compound?
Its IC50 is over 10 µM.

And the inhibition [2]?
Its inhibition is “inactive”.

What does the source list for `C/C=C(/C)C(=O)O[C@@H]1/C(CO)=C/[C@@]23O[C@@]2(C[C@H](C)[C@@H]3OC(C)=O)C(=O)[C@H](C)[C@H](OC(C)=O)[C@@H]2[C@H]([C@H]1OC)C2(C)C`?
IC50 [1]: > 10 µM; IC50 (HL-60): > 10 µM; IC50 (A549): > 10 µM; inhibition [2]: inactive; IC50 [3]: 12 µM

What does the source list for `CO[C@@H]1[C@H]2[C@@H]([C@@H](O)[C@@H](C)C(=O)[C@@]34C[C@H](C)[C@H](OC(C)=O)[C@]3(/C=C(\C)[C@H]1OC(=O)c1ccccc1)O4)C2(C)C`?
IC50 [1]: > 10 µM; IC50 (HL-60): > 10 µM; IC50 (A549): > 10 µM

What does the source list for `C/C=C(/C)C(=O)O[C@@H]1/C(C)=C/[C@@]23O[C@@]2(C[C@@H](C)[C@H]3O)C(=O)[C@H](C)[C@H](OC(C)=O)[C@@H]2[C@H]([C@H]1OC)C2(C)C`?
IC50 [1]: > 10 µM; IC50 (HL-60): > 10 µM; IC50 (A549): > 10 µM; inhibition [2]: inactive

How did the IC50 [1] turn out when `C/C=C(\C)C(=O)O[C@@H]1/C(C)=C/[C@@]23O[C@@]2(C[C@H](C)[C@@H]3OC(C)=O)C(=O)[C@H](C)[C@H](OC(C)=O)[C@@H]2[C@H]([C@H]1OC(C)=O)C2(C)C` was run?
Its IC50 is over 10 µM.

And the IC50 (HL-60)?
The IC50 was over 10 µM.

And the IC50 (A549)?
Its IC50 is over 10 µM.

What about the inhibition [2] of the same compound?
Its inhibition is “inactive”.

With `CCC(C)C(=O)O[C@@H]1[C@H]2[C@@H]([C@@H](OC(C)=O)[C@@H](C)C(=O)[C@@]34C[C@H](C)[C@H](O)[C@]3(/C=C(\C)[C@H]1OC(C)=O)O4)C2(C)C` (some centres not stated) as the compound, how does the IC50 [1] read?
The IC50 was over 10 µM.

And the IC50 (HL-60)?
Its IC50 is over 10 µM.

And the IC50 (A549)?
The IC50 was over 10 µM.

What about the inhibition [2] of the same compound?
The inhibition was “inactive”.

What about the IC50 [3] of the same compound?
The IC50 was 6.4 µM.

With `CO[C@@H]1[C@H]2[C@@H]([C@@H](OC(C)=O)[C@@H](C)C(=O)[C@@]34C[C@H](C)[C@H](OC(C)=O)[C@]3(/C=C(\C)[C@H]1OC(=O)[C@@]1(C)O[C@@H]1C)O4)C2(C)C` as the compound, how does the IC50 [1] read?
The IC50 was over 10 µM.

What about the IC50 (HL-60) of the same compound?
The IC50 was over 10 µM.

And the IC50 (A549)?
The IC50 was over 10 µM.

`CCC(C)C(=O)O[C@@H]1[C@H]2[C@@H]([C@@H](OC(C)=O)[C@@H](C)C(=O)[C@@]34C[C@H](C)[C@H](OC(C)=O)[C@]3(/C=C(\C)[C@H]1O)O4)C2(C)C` (some centres not stated) was tested. Which IC50 [1] did it give?
The IC50 was over 10 µM.

What about the IC50 (HL-60) of the same compound?
Its IC50 is over 10 µM.

What about the IC50 (A549) of the same compound?
The IC50 was over 10 µM.

And the inhibition [2]?
Its inhibition is “inactive”.

Which results are given for `C=C(C(=O)O[C@@H]1/C(C)=C/[C@@]23O[C@@]2(C[C@H](C)[C@@H]3OC(C)=O)C(=O)[C@H](C)[C@H](OC(C)=O)[C@@H]2[C@H]([C@H]1OC)C2(C)C)C(C)O` (some centres not stated)?
IC50 [1]: > 10 µM; IC50 (HL-60): > 10 µM; IC50 (A549): > 10 µM; inhibition [2]: inactive

What does the source list for `C/C=C(/C)C(=O)O[C@@H]1/C(C)=C/[C@@]23O[C@@]2(C[C@@H](C)[C@H]3O)C(=O)[C@H](C)[C@H](O)[C@@H]2[C@H]([C@H]1OC)C2(C)C`?
IC50 [1]: > 10 µM; IC50 (HL-60): > 10 µM

What does the source list for `C/C=C(/C)C(=O)O[C@@H]1/C(C=O)=C/[C@@]23O[C@@]2(C[C@H](C)[C@@H]3OC(C)=O)C(=O)[C@H](C)[C@H](OC(C)=O)[C@@H]2[C@H]([C@H]1OC)C2(C)C`?
IC50 [1]: > 10 µM; IC50 (HL-60): > 10 µM; IC50 (A549): > 10 µM
